Experimental data reported in ChEMBL document CHEMBL5532690, “Antitubercular activity of 2-mercaptobenzothiazole derivatives targeting Mycobacterium tuberculosis type II NADH dehydrogenase” (RSC Med Chem, 2024).
Converted amounts (≈) assume the structure as drawn. The source made the active and inactive calls. The rule behind the calls is not given here.

Legend:
[1] = tested on: Mycobacterium tuberculosis; assay: Inhibition of NDH-2 in Mycobacterium tuberculosis transformed with pMV762-Peredox-mCherry assessed as change in NADH/NAD+ ratio at 59.16 ug/ml incubated for 24 hrs by fluorimetric assay; details: dose 59.16 µg/ml
[2] = tested on: Mycobacterium tuberculosis; assay: Antitubercular activity against isoniazid-resistant Mycobacterium tuberculosis mc2 8243 measured after 10 days by liquid broth microdilution assay; format: functional; details: mc2 8243, 240 h, time 10 day
Outline: (§1)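 Broth microdilution in 7H9 with glycerol, ADS and 0.05% tyloxapol, supplemented with L-methionine, L-leucine (50 mg L−1 each), L-arginine (200 mg L−1) and D-pantothenate (24 mg L−1). Inoculum was diluted to OD600 0.005 (1.0 × 10^6 CFU ml−1) and added to two-fold serial dilutions. After 10 days at 37 °C, MIC was the lowest concentration without visible turbidity.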

[3] = tested on: Mycobacterium tuberculosis; assay: Antitubercular activity against rifampicin-resistant Mycobacterium tuberculosis mc2 8247 measured after 10 days by liquid broth microdilution assay; format: functional; details: mc2 8247, 240 h, time 10 day; outline: as §1
[4] = tested on: Mycobacterium tuberculosis; assay: Antitubercular activity against isoniazid and rifampicin resistant Mycobacterium tuberculosis mc2 8259 measured after 10 days by liquid broth microdilution assay; format: functional; details: mc2 8259, 240 h, time 10 day; outline: as §1
[5] = tested on: Mycobacterium tuberculosis; assay: Inhibition of NDH-2 in Mycobacterium tuberculosis transformed with pMV762-Peredox-mCherry incubated for 24 hrs by fluorimetric assay
Outline: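 Peredox-mCherry reporter Mtb was grown in supplemented 7H9 to OD600 0.4–0.6 and inoculated onto compounds, then held at 37 °C for 24 h. Fluorescence was read at ex 400/em 510 nm and ex 587/em 615 nm. The green/red ratio was taken as NADH/NAD+. Triplicates; one-way ANOVA with Dunnett's test.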

[6] = tested on: Mycobacterium tuberculosis; assay: Inhibition of NDH-2 in Mycobacterium tuberculosis transformed with pMV762-Peredox-mCherry assessed as change in NADH/NAD+ ratio at 2.5 ug/ml incubated for 24 hrs by fluorimetric assay; details: dose 2.5 µg/ml

Structure (SMILES)	inhibition [1]	MIC90 [2] [µg/mL]	MIC90 [3] [µg/mL]	MIC90 [4] [µg/mL]	inhibition [5]	inhibition [6]
C=C(C)[C@H]1Cc2c(ccc3c2O[C@@H]2COc4cc(OC)c(OC)cc4[C@@H]2C3=O)O1 [ROTENONE]	Active					
NNC(=O)c1ccncc1 [ISONIAZID]		> 128	0.25 (≈ 1.82 µM)	> 128		
O=C(CSc1nc2ccccc2c(=O)[nH]1)NC1CCCCC1		0.125 (≈ 0.394 µM)	0.25 (≈ 0.788 µM)	0.125 (≈ 0.394 µM)		
O=C(CSc1nc2c(Br)cc(F)cc2s1)NC1CCCCC1		8 (≈ 19.8 µM)	4 (≈ 9.92 µM)	8 (≈ 19.8 µM)		
CO[C@H]1/C=C/O[C@@]2(C)Oc3c(C)c(O)c4c(O)c(c(/C=N/N5CCN(C)CC5)c(O)c4c3C2=O)NC(=O)/C(C)=C\C=C\[C@H](C)[C@H](O)[C@@H](C)[C@@H](O)[C@@H](C)[C@H](OC(C)=O)[C@@H]1C [RIFAMPIN]		0.12 (≈ 0.146 µM)	> 128	> 128		
Cc1cc(C)c2nc(SCC(=O)NC3CCCCC3)sc2c1		4 (≈ 12 µM)	8 (≈ 23.9 µM)	4 (≈ 12 µM)	Active	
CC(C)c1ccc2nc(SCC(=O)NC3CCCCC3)sc2c1		4 (≈ 11.5 µM)	4 (≈ 11.5 µM)	4 (≈ 11.5 µM)	Active	
CC(C)/N=c1\cc2n(-c3ccc(Cl)cc3)c3ccccc3nc-2cc1Nc1ccc(Cl)cc1 [CLOFAZIMINE]						inactive
